Bioassay records (PubChem)
This is a sample that favours compounds with a hit; in the whole collection about 1.2% have one here.
MsrA inh = inhibitors of bovine MsrA; purified bovine MsrA, absorbance read-out; inhibition, % at 15.5 µM; 360,000 compounds, 0.75% hits
Bfl-1 A1 inh = inhibitors of the anti-apoptotic protein A1, read as caspase activation; MEF A1-2A-BIM cells, Caspase-Glo 3/7 luminescence, 3 h; percent of clofoctol response, vehicle zero; caspase activation, % (test concentration not listed); 330,000 compounds, 0.066% hits; AID 2462;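 active = over half of replicate activation scores above 10%, or exactly half above 10 with the replicate mean above 10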
bovine MsrA act = activators of bovine methionine sulfoxide reductase A | purified bovine MsrA, absorbance read-out | activation, % at 10.6 µM | 360,000 compounds, 0.3% hits | AID 602163; in the data active = activation above about 7.5%
procasp7 counter = counter-screen: procaspase-7 (human) activation. P55210. 330,000 compounds, 0.093% hits. recombinant procaspase-7, Ac-DEVD-pNA absorbance 405 nm; D23A/D198A/D206A triple mutant, cannot self-cleave; scale: DMSO 0, 5 µM enzyme 100. activation, % at 8.5 µM;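 active = percent activation above the screen-wide mean plus 3 SD, cut at about 25% in these data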
Target sequence (P55210 whole entry D23A/D198A/D206A): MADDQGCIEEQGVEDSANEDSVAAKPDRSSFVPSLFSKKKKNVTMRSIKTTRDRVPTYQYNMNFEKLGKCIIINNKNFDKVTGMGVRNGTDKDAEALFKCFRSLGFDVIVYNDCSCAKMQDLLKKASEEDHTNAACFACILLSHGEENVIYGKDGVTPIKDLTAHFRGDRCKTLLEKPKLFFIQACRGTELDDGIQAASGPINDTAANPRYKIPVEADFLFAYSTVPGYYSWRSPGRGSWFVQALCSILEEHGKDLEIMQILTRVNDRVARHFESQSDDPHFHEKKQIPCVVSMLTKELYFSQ
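signal = Epi-absorbance of released pNA at 405 nm, two timepoints | assay system = Uncleavable procaspase-7 mutant enzyme | reagent = Ac-DEVD-pNA substrate, 400 µM as added | times = 1 h enzyme–compound preincubation and 2 h substrate reaction, both 25 °C | benchmarks = low DMSO alone, high DMSO plus 5 µM PC-7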
procasp3 activ = activates human procaspase-3; recombinant procaspase-3 D3A, Ac-DEVD-pNA absorbance 405 nm; activation, % at 8.5 µM; AID 463141; 330,000 compounds, 0.11% hits;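 active = activation above the mean of all tested compounds plus 3 SD, cut at about 21% in these data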
Target sequence (P42574 whole entry D9A/D28A/D175A): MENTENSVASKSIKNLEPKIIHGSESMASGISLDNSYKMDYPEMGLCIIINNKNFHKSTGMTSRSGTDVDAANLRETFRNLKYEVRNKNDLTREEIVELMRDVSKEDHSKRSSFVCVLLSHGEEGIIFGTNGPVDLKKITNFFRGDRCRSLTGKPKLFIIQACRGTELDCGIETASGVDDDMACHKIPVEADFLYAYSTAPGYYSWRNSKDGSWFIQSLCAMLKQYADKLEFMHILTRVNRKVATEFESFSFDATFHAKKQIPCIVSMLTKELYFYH
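Evaluation: percent activation relative to control range; Material: Procaspase-3 D3A mutant, all three cleavage aspartates alanine; Compound: single dose, 8.5 µM nominal compound, 0.8% DMSO; Replication: one well per compound; Signal: absorbance at 405 nm, 0 and 120 min; Schedule: 1 h preincubation plus 2 h reaction at 25 °C.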
MsrA conf = confirmation of bovine MsrA inhibitors; purified bovine MsrA, absorbance read-out; inhibition, % at 15.5 µM; 2,300 compounds, 41% hits; shares compounds with MsrA inh;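 also: coupled to thioredoxin reductase with NADPH and selenocystamine and DMSO as substrate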
Each line names hits and unclear results; the compound was inactive in the other large screens (follow-up assays come after a bar, where shown). Rule as the data show it, unless noted: active = inhibition above about 4.5%; inactive = the rest.

CC1=C(C#N)c2nc(N)c(C#N)c(C)c2/C1=C\c1ccc(-c2ccccc2C(=O)O)o1	none (no result: Bfl-1 A1 inh, procasp7 counter, procasp3 activ)
CCCCCCNC(=O)O[C@H]1C[C@H](C(=O)OC)[C@H](C(=O)OC)C2CN(S(=O)(=O)c3ccc(C)cc3)C[C@@]21O (some centres not stated)	none (no result: Bfl-1 A1 inh, procasp7 counter, procasp3 activ)
COc1cc(/C=C2/C(C)=C(C#N)c3nc(N)c(C#N)c(C)c32)ccc1OCC(=O)O	MsrA inh 5.0 (no result: bovine MsrA act) | MsrA conf inactive
CN1CCCCC(NC(=O)c2ccc3ccccc3c2)C1=O (configuration not stated)	none (no result: Bfl-1 A1 inh, bovine MsrA act, procasp7 counter, procasp3 activ)
CCC(CC)=NNc1ccc([N+](=O)[O-])cc1[N+](=O)[O-]	none
CC(=O)c1cnc(Nc2cccc(Cl)c2Cl)s1	MsrA inh 4.8 | MsrA conf inactive
Cc1ccccc1C(=O)Nc1ccc(S(=O)(=O)Nc2onc(C)c2C)cc1	none
COc1ccc(/C=N/Nc2ccc(C(=O)O)cc2)c(OC)c1OC	MsrA inh 5.8 | MsrA conf 5.5
CC(C)Oc1ccc(S(=O)(=O)N2CCOCC2)cc1NC(=O)c1cccc(S(=O)(=O)N2CCCC2)c1	none (no result: Bfl-1 A1 inh, procasp7 counter, procasp3 activ)
COc1ccc(-n2c(C)nn(C)c2=O)cc1	none
COc1ccc(-n2c(SCC(=O)NCc3ccco3)nc3sc4c(c3c2=O)CCN(C)C4)cc1	none
NC(=S)N/N=C/C=C/c1ccccc1	MsrA inh 5.2 | MsrA conf inactive
CCOC(=O)c1cc2ccc3ccccc3c2oc1=O	MsrA inh 15.1 | MsrA conf 10.3
COc1ccc(C=C2SC(=S)NC2=O)c(OC)c1OC	MsrA inh 4.8 (no result: Bfl-1 A1 inh, procasp7 counter, procasp3 activ) | MsrA conf inactive
Nc1nc2ccccc2cc1C(=O)NCc1ccc(-c2ccccc2)cc1	none (no result: Bfl-1 A1 inh, bovine MsrA act, procasp7 counter, procasp3 activ)
NC1=C(c2ccc([N+](=O)[O-])cc2)C(=O)CO1	none
CCOc1ccccc1/C=N\Nc1cnn(Cc2ccccc2)c(=O)c1Cl	none
CN(C)c1ccc(/C=N/NC(=O)c2ccccc2Cl)cc1	MsrA inh 6.3 | MsrA conf 5.0
C[C@@H](NC(=O)c1coc(=O)c(Br)c1)c1ccccc1	MsrA inh 4.8 | MsrA conf 4.8
CCCCc1ccc(S(=O)(=O)NC(=O)C2(C)CCN2C(=O)C/C=C/c2ccccc2)cc1 (configuration not stated)	none (no result: Bfl-1 A1 inh, procasp7 counter, procasp3 activ)
C(=N\Nc1ccccn1)/c1cccnc1	MsrA inh 5.6 | MsrA conf inactive
O=C(NCc1ccco1)c1ccccc1	none
CCCCCCCCCCCCN1CCSCCS1(=O)=O	none (no result: Bfl-1 A1 inh, bovine MsrA act, procasp7 counter, procasp3 activ)
O=C(COc1ccc2c(-c3ccccc3)cc(=O)oc2c1)NCC1CCC(C(=O)O)CC1 (configuration not stated)	MsrA inh 5.0 | MsrA conf inactive
Nc1ccc(S(=O)(=O)N2CCOCCOCCOCCOCCOCC2)cc1	none
CN(C)c1ccc(/C=N/NC(=O)CCc2c[nH]c3ccccc23)cc1	MsrA inh 5.5 | MsrA conf inactive
CC1=C(C(=O)Nc2cc(C(=O)N3CCN(c4cccc(C)c4C)CC3)ccc2C)SCCO1	none
COc1ccc(CC(=O)N/N=C/c2ccc(-c3ccc(F)cc3)o2)cc1OC	none
O=c1oc2c(-c3ccc([N+](=O)[O-])cc3)cc(O)cc2s1	MsrA inh 7.5 | MsrA conf inactive
COc1cc(/C=N/Nc2ccc(C(=O)O)cc2)ccc1O	MsrA inh 7.1 | MsrA conf 5.1
CCN(CC)CCCNc1nc(N)c([N+](=O)[O-])c(NCCO)n1	MsrA inh 5.1 | MsrA conf 4.9
CC(=O)N1C[C@H]2CON(C)[C@H]2C[C@H]1c1ccccc1-c1ccccc1	none (no result: Bfl-1 A1 inh, bovine MsrA act, procasp7 counter, procasp3 activ)
COc1ccccc1/C=C/C=N/NC(=O)c1ccncc1	MsrA inh 9.0 | MsrA conf 5.0
CCCOc1ccc2[nH]c(C(=O)N/N=C/c3cc(OC)c(OC)c(OC)c3)cc2c1	none
CCS(=O)(=O)c1nn2c(N)c(/C=C3/C=CC(=O)C(OC)=C3)c(=O)nc2s1	MsrA inh 4.7 | MsrA conf inactive
CC(=O)c1ccc(N2CCN(C(=O)C3CCCN(S(=O)(=O)c4c(C)[nH]c(=O)[nH]c4=O)C3)CC2)cc1 (configuration not stated)	MsrA inh 4.7 | MsrA conf inactive
O=c1c(-c2ccccc2)coc2c(CN3CCCC3)c(O)ccc12	MsrA inh 5.5 | MsrA conf inactive
CC(C)c1nn2c(=O)cc(CSc3ccccc3NC(=O)c3ccccc3F)nc2s1	none
CC(=O)N(C)c1ccc(N=Nc2c(C)[nH]n(C(N)=S)c2=O)cc1	none
COC(=O)C1=C(C)N(Cc2ccccc2C(F)(F)F)C(=NCc2ccc3c(c2)OCO3)NC1CCc1ccccc1 (configuration not stated)	none (no result: Bfl-1 A1 inh, bovine MsrA act, procasp7 counter, procasp3 activ)
CCOC(=O)c1cnc(SC)nc1Sc1ccccc1Cl	MsrA inh 8.2 | MsrA conf inactive
O=C(Cn1cnc2ccccc21)Nc1ccc2c(c1)OCCCO2	none
CN(N=Cc1ccc(N(C)C)cc1)C(=O)c1ccccc1N	MsrA inh 5.3 (no result: Bfl-1 A1 inh, bovine MsrA act, procasp7 counter, procasp3 activ) | MsrA conf inactive
CC(C)Nc1c([N+](=O)[O-])c(=O)oc2ccccc12	none
O=C(Nc1nnc(SCCN2CCOCC2)s1)C1CC(=O)N(c2ccc(F)cc2)C1 (configuration not stated)	none
O=c1nccc(N/N=C/c2cccc(O)c2)[nH]1	MsrA inh 6.8 | MsrA conf inactive
CN(C)c1ccc(/C=N/NC(=O)c2ccc(CN3CCOCC3)cc2)cc1Br	none
COc1ccccc1/C=N\Nc1cn[nH]c(=O)c1Cl	MsrA inh 5.8 | MsrA conf 4.7
COc1ccc2cc(C(=O)c3ccccc3)c(=O)oc2c1	none
O=C(O)c1cccc(Cn2c(Cl)c(/C=N/NC(=O)c3ccc(O)cc3)sc2=O)c1	MsrA inh 8.5 | MsrA conf 5.5
COc1ccc2cc(C3=CC(=O)CCC3)ccc2c1	none (no result: Bfl-1 A1 inh, procasp7 counter, procasp3 activ)
C[C@@H]1CN([C@@H](C)CO)C(=O)c2cc(NS(=O)(=O)c3cccs3)ccc2O[C@H]1CN(C)Cc1ccc(C(F)(F)F)cc1	none
CCOc1cc(/C=N/NC(=O)c2ccc(CN3CCOCC3)cc2)ccc1OC	MsrA inh 5.3 | MsrA conf inactive
CC1=NN(c2ccccc2)C(=O)C1/C=C1/NC(=S)NC1=O (configuration not stated)	none
COc1cccc(OCc2ccc(Cn3nc(NC(=O)NCCc4ccc(OC)c(OC)c4)c4ccccc43)cc2)c1	none (no result: Bfl-1 A1 inh, procasp7 counter, procasp3 activ)
O=C(O)c1cccc2c1C(=O)c1cc([N+](=O)[O-])cc([N+](=O)[O-])c1-2	MsrA inh 5.6 (no result: Bfl-1 A1 inh, procasp7 counter, procasp3 activ) | MsrA conf inactive
CCN(CC)c1ccc(C2NCC(c3ccc([N+](=O)[O-])cc3)O2)cc1 (configuration not stated)	MsrA inh 5.3 | MsrA conf 4.7
COc1cc(C(=O)Nc2ccccc2SCc2cc(=O)n3nc(C)sc3n2)cc(OC)c1OC	none
CC(C)(C)c1ccc2c(c1)OC(C(=O)N/N=C\c1ccc(-c3cccc(C(=O)O)c3)o1)CO2 (configuration not stated)	none
CCOC(=O)C(=O)/C(C#N)=C/Nc1ccccc1	none
